Hits are enriched below; roughly 1.9% of the tested compounds scored in any of these assays.
PP1 inh – PP1-alpha phosphatase inhibitors, primary screen, counter-screen for PP5 inhibitor project, biochemical, fluorescence, OMFP substrate, single point; AID 2235, 2010; inhibition, % at 6.7 µM; purified PP1alpha; hit rate 0.9% among 320,000;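 active means inhibition above the mean inhibition of all tested compounds plus 3 SD, computed separately for each screening campaign, cut at about 15% in these data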
STEP block – STEP phosphatase inhibitors, primary screen, biochemical, fluorescence intensity, uHTS; hit rate 0.25% among 360,000; AID 588621, 2011; inhibition, % at 20 µM; recombinant STEP, OMFP fluorogenic substrate;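 active means inhibition at 20 µM, scaled per plate between control wells, above about 37%, limit read from the data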;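 further: 0% = DMSO with enzyme and substrate and 100% = substrate only without enzyme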
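Also added – OMFP at 25 µM · Test system – STEP tyrosine phosphatase · Technique – FITC-channel fluorescence of OMFP product · Schedule – 20 min at room temperature, dark · Evaluation – control-normalized % inhibition with plate pattern correction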
PP5 inh – PP5 phosphatase inhibitors, primary screen, biochemical, fluorescence; Serine/threonine-protein phosphatase 5 (Homo sapiens), P53041; hit rate 0.18% among 320,000; inhibition, % at 6.7 µM; AID 1987, 2009; purified PP5c, OMFP substrate fluorescence;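 active means inhibition above the campaign's mean inhibition across all tested compounds plus 3 SD, cut at about 9.5% in these data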;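 further: 0% = DMSO only and 100% = 100 µM cantharidin control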
Target sequence (P53041 whole entry, looked up): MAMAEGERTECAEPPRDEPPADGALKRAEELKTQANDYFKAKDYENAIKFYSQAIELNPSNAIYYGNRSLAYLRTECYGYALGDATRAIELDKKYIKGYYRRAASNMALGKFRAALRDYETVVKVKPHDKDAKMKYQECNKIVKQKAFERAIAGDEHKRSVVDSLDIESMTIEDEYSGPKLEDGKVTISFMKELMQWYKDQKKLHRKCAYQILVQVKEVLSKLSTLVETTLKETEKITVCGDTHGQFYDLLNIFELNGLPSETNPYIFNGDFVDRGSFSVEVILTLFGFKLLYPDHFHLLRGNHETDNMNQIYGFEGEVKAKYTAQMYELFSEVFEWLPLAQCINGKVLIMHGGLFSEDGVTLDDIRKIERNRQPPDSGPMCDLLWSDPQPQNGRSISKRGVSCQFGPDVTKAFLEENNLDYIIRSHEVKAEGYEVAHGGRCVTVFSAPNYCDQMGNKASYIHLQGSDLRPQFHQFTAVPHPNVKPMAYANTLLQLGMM
LMPTP inh – LMPTP phosphatase inhibitors, primary screen, biochemical, fluorescence intensity, uHTS. Low molecular weight phosphotyrosine protein phosphatase (Homo sapiens), P24666. recombinant LMPTP-A, OMFP fluorogenic substrate. inhibition, % at 20 µM. hit rate 0.22% among 360,000. AID 651560, 2012;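 active means compounds that cut the enzyme signal by at least half of the control window in the single-dose screen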;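 further: plate controls were DMSO wells with enzyme plus substrate for no effect and substrate without enzyme for full effect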
Target sequence (P24666 whole entry, looked up): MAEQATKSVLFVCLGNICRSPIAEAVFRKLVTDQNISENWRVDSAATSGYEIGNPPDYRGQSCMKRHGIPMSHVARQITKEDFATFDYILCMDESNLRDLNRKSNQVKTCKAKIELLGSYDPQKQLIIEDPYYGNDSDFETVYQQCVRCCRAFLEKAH
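Assay system: LMPTP-A, protein tyrosine phosphatase of low molecular weight / Medium: pH 6.0 Bis-Tris buffer with DTT and Triton X-100 / Schedule: 50 min enzyme reaction at room temperature, protected from light / Measured by: endpoint fluorescence intensity from OMFP dephosphorylation / Read-out basis: % inhibition relative to no-enzyme and uninhibited control wells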
Scp-1 inhibitor – Scp-1 phosphatase inhibitors, primary screen, biochemical, colorimetric, uHTS | Carboxy-terminal domain RNA polymerase II polypeptide A small phosphatase 1 (Homo … | Recombinant Scp1, phosphopeptide, malachite green phosphate absorbance | inhibition, % at 20 µM | hit rate 0.88% among 340,000;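 active means inhibition above about 50% at 20 µM, limit read from the data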;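 further: plate controls were DMSO wells with enzyme for no effect and wells lacking enzyme for full effect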
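Assay system: SCP-1 catalytic fragment, aa 76-261 | Buffer or medium: Tris acetate buffer pH 5.5 with MgCl2 and Tween-20 | Compound: One concentration, 20 µM, with 1.0% DMSO | Also added: Phospho 17-mer peptide substrate | Signal: Absorbance at 630 nm | Incubation: 45 min enzyme reaction at room temperature | Measure: % inhibition of SCP-1 phosphate liberation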
PP1 inh confirm – PP1 phosphatase inhibitors, confirmation, biochemical, fluorescence, OMFP substrate, triplicate | shares compounds with PP1 inh | purified PP1alpha | inhibition, % at 6.7 µM | hit rate 52% among 1,900;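 active means mean PP1 inhibition above a set limit taken from the earlier primary screen, cut at about 15% in these data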
PP5 inh counter – PP5 phosphatase inhibition by PP1 hits, confirmation, counter-screen for PP1 inhibitor project, biochemical, fluorescence, triplicate; shares compounds with PP1 inh; purified PP5c, OMFP fluorescence; inhibition, % at 6.7 µM; hit rate 4% among 1,900; AID 2360, 2010;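 active means mean PP5 inhibition over triplicate wells above about 9.5% taken from the earlier PP1 screen, limit read from the data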
* marks the source's active call; other numbers are inactive results.

Results for Cc1ccc(S(=O)(=O)N2CCN(c3ccc([N+](=O)[O-])c(Sc4nncn4C)c3)CC2)cc1 ?
PP1 inh: -2; STEP block: 3; PP5 inh: 2; LMPTP inh: 1; Scp-1 inhibitor: 4

Results for Cc1ccc(C)c(NC(=S)NCc2ccc3[nH]c4c(c3c2)CCCC4)c1 ?
PP1 inh: 5; STEP block: -2; PP5 inh: 5; LMPTP inh: 2; Scp-1 inhibitor: -3

Results for O=C(Nc1ccc(Br)cc1)C1CC(O)CN1C(=O)Oc1ccccc1 (stereo not drawn) ?
PP1 inh: -2; STEP block: -8; PP5 inh: 0; LMPTP inh: 0; Scp-1 inhibitor: -3

Results for O=C(N/N=C/c1ccsc1)c1ccc2c(c1)OCO2 ?
PP1 inh: -2; STEP block: -1; PP5 inh: 3; LMPTP inh: -1; Scp-1 inhibitor: -4

How did COc1ccc(C(=O)Nc2nnc(CC(=O)N/N=C/c3ccc(O)cc3O)s2)cc1 do in these assays?
PP1 inh: 15; STEP block: 10; PP5 inh: 1; LMPTP inh: 13

What do the screens show for `N#CCC(=O)N/N=C/c1ccc(N2N=C(c3ccccc3)CC2c2ccccc2)cc1` (stereo not drawn)?
PP1 inh: 25*; STEP block: 5; PP5 inh: 8; LMPTP inh: 7; Scp-1 inhibitor: -6; PP1 inh confirm: 17*; PP5 inh counter: 0

Results for Cc1nc(SC2CC(=O)N(c3ccccc3)C2=O)n[nH]1 (stereo not drawn) ?
PP1 inh: 21*; STEP block: 1; PP5 inh: -2; LMPTP inh: 0; Scp-1 inhibitor: -5; PP1 inh confirm: -4; PP5 inh counter: -7

What do the screens show for `CCc1ccc(N2CC(C(=O)NCCC3=CCCCC3)CC2=O)cc1` (stereo not drawn)?
PP1 inh: -2; STEP block: -2; PP5 inh: 1; LMPTP inh: 0; Scp-1 inhibitor: -5

What do the screens show for `N#CCCn1cc(/C=N/O)c(-c2ccc(-c3ccccc3)cc2)n1`?
PP1 inh: 3; STEP block: 2; PP5 inh: 2; LMPTP inh: 1; Scp-1 inhibitor: 4

How did CNc1cc(CSC)nc(SCc2ccc(Cl)c(Cl)c2)n1 do in these assays?
PP1 inh: 25*; STEP block: -6; PP5 inh: 6; LMPTP inh: 4; Scp-1 inhibitor: 3; PP1 inh confirm: 10; PP5 inh counter: 3

What do the screens show for `COc1cc2c(cc1OC)CN(c1nc(CN3CCCCC3)nc3sc4c(c13)CCCC4)CC2`?
PP1 inh: 18*; STEP block: -3; PP5 inh: 4; LMPTP inh: 0; Scp-1 inhibitor: -7; PP1 inh confirm: -2; PP5 inh counter: -5

Results for Cc1ccccc1NS(=O)(=O)c1nnc(NC(=O)c2ccc(Cl)cc2)s1 ?
PP1 inh: 7; STEP block: -2; PP5 inh: 0; LMPTP inh: -1; Scp-1 inhibitor: -12

Results for CCOc1ccc(NC(=O)c2ccc(NC(=O)c3ccc(CN4CCOCC4)cc3)cc2)cc1 ?
PP1 inh: 22*; STEP block: -2; PP5 inh: 4; LMPTP inh: -4; Scp-1 inhibitor: 6; PP1 inh confirm: 41*; PP5 inh counter: -6

Results for COc1cc(OC)cc(C(=O)Nc2ccc(-c3nc4ccccc4o3)cc2)c1 ?
PP1 inh: -1; STEP block: 3; PP5 inh: 3; LMPTP inh: 3; Scp-1 inhibitor: -12

How did C=CCOC(=O)C1=C(C)NC(SCC(=O)Nc2ccc(C)c(Cl)c2)=C(C#N)C1c1ccco1 (stereo not drawn) do in these assays?
PP1 inh: 19*; STEP block: -3; PP5 inh: 1; LMPTP inh: 3; Scp-1 inhibitor: 5; PP1 inh confirm: 7; PP5 inh counter: 2

How did Cc1sc2ncnc(SCC(=O)N3CCN(C(=O)c4ccco4)CC3)c2c1C do in these assays?
PP1 inh: 4; STEP block: 0; PP5 inh: 4; LMPTP inh: -1; Scp-1 inhibitor: -1

What do the screens show for `CN(C)/C=C1/C(=O)N(c2ccc([N+](=O)[O-])cc2)N=C1c1ccccc1`?
PP1 inh: 20*; PP5 inh: 2; PP1 inh confirm: 11; PP5 inh counter: 2

How did O=C(O)C1C2CCC(O2)C1C(=O)Nc1ccc(OC(F)F)cc1 (stereo not drawn) do in these assays?
PP1 inh: 68*; STEP block: 3; PP5 inh: 68*; LMPTP inh: -1; Scp-1 inhibitor: -12; PP1 inh confirm: 12; PP5 inh counter: 26*

Results for O=C1CC(=O)N(Cc2ccco2)C(=O)N1 ?
PP1 inh: 58*; STEP block: 95*; PP5 inh: 2; LMPTP inh: 51*; Scp-1 inhibitor: 66*; PP1 inh confirm: 1; PP5 inh counter: 1

What do the screens show for `CS(=O)(=O)N1CCc2cc(S(=O)(=O)Nc3ccc4oc5c(c4c3)CCCC5)ccc21`?
PP1 inh: -3; STEP block: 2; PP5 inh: 2; LMPTP inh: 2; Scp-1 inhibitor: -4

What do the screens show for `Clc1ccc(Sc2ccc(/C=N/n3cnnc3)o2)cc1`?
PP1 inh: 7; STEP block: 0; PP5 inh: 1; LMPTP inh: 2; Scp-1 inhibitor: 12

What do the screens show for `O=C(NNC(=O)c1ccccc1F)c1ccc2nc[nH]c2c1`?
PP1 inh: -2; STEP block: -3; PP5 inh: 0; LMPTP inh: 1; Scp-1 inhibitor: 11

Results for O=C1c2c(O)cccc2Cc2cccc(O)c21 ?
PP1 inh: 35*; STEP block: 10; PP5 inh: 2; LMPTP inh: 30; Scp-1 inhibitor: -10; PP1 inh confirm: 29*; PP5 inh counter: -3

Results for CCN1CCN(Cc2ccc(NC(=O)c3cc(NC(=O)c4cc(-c5ccc(OC)cc5)n[nH]4)cc(OC)c3)cc2C(F)(F)F)CC1 ?
PP1 inh: 11; STEP block: 1; PP5 inh: 4; LMPTP inh: 1; Scp-1 inhibitor: -11

What do the screens show for `COc1cccc(C(=O)NCC(=O)N/N=C/c2cccc(OC(=O)c3ccc([N+](=O)[O-])cc3)c2)c1`?
PP1 inh: 2; STEP block: 3; PP5 inh: -2; LMPTP inh: 1; Scp-1 inhibitor: -7
